Measured values from ChEMBL document CHEMBL3769334, “Interaction of prodigiosin with HSA and β-Lg: Spectroscopic and molecular docking studies” (Bioorg Med Chem, 2016).

How the values were obtained:
[1] = target: T1, Albumin (Homo sapiens, UniProt P02768); assay: Binding affinity to human serum albumin assessed as Stern-Volmer quenching constant at 290 K after 10 mins by fluorescence assay; assay type: ADME; conditions: isolated protein
In short: (§1)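 HSA at 0.4 µM in 20 mM Tris pH 7.4, titrated with prodigiosin at 0–3.2 µM from a methanol stock. Samples equilibrated 10 min after each addition. Excitation 295 nm, emission 310–600 nm, intensity read at the emission maximum. Run at 290, 300 and 310 K. Kb and n from log[(F0−F)/F] versus log[Q].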

[2] = target: T1, Albumin; assay: Binding affinity to human serum albumin assessed as Stern-Volmer quenching constant at 300 K after 10 mins by fluorescence assay; assay type: ADME; conditions: isolated protein; in short: as §1
[3] = target: T1, Albumin; assay: Binding affinity to human serum albumin assessed as Stern-Volmer quenching constant at 310 K after 10 mins by fluorescence assay; assay type: ADME; conditions: isolated protein; in short: as §1
[4] = target: T2, Beta-lactoglobulin (Bos taurus, UniProt P02754); assay: Binding affinity to bovine beta-lactoglobulin assessed as Stern-Volmer quenching constant at 290 K after 10 mins by fluorescence assay; assay type: ADME; conditions: cattle
T2 sequence (P02754 whole entry): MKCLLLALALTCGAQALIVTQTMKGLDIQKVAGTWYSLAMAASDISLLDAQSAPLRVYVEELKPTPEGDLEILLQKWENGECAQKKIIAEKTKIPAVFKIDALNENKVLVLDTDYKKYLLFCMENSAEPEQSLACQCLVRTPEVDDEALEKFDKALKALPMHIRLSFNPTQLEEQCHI
In short: (§2)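 Intrinsic Trp fluorescence of β-Lg at 1 µM in Tris-HCl pH 7.4, titrated with prodigiosin added from a methanol stock. Samples equilibrated 10 min after each addition. Excitation 295 nm, emission 310–600 nm, intensity read at the emission maximum. Run at 290, 300 and 310 K with a water-bath thermostat. Binding parameters taken from quenching data.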

[5] = target: T2, Beta-lactoglobulin; assay: Binding affinity to bovine beta-lactoglobulin assessed as Stern-Volmer quenching constant at 300 K after 10 mins by fluorescence assay; assay type: ADME; conditions: cattle; in short: as §2
[6] = target: T2, Beta-lactoglobulin; assay: Binding affinity to bovine beta-lactoglobulin assessed as Stern-Volmer quenching constant at 310 K after 10 mins by fluorescence assay; assay type: ADME; conditions: cattle; in short: as §2
[7] = target: T1, Albumin; assay: Binding affinity to human serum albumin assessed as bimolecular quenching rate constant at 290 K after 10 mins by fluorescence assay; assay type: ADME; conditions: isolated protein; in short: as §1
[8] = target: T1, Albumin; assay: Binding affinity to human serum albumin assessed as bimolecular quenching rate constant at 300 K after 10 mins by fluorescence assay; assay type: ADME; conditions: isolated protein; in short: as §1
[9] = target: T1, Albumin; assay: Binding affinity to human serum albumin assessed as bimolecular quenching rate constant at 310 K after 10 mins by fluorescence assay; assay type: ADME; conditions: isolated protein; in short: as §1
[10] = target: T2, Beta-lactoglobulin; assay: Binding affinity to bovine beta-lactoglobulin assessed as bimolecular quenching rate constant at 290 K after 10 mins by fluorescence assay; assay type: ADME; conditions: cattle; in short: as §2
[11] = target: T2, Beta-lactoglobulin; assay: Binding affinity to bovine beta-lactoglobulin assessed as bimolecular quenching rate constant at 300 K after 10 mins by fluorescence assay; assay type: ADME; conditions: cattle; in short: as §2
[12] = target: T2, Beta-lactoglobulin; assay: Binding affinity to bovine beta-lactoglobulin assessed as bimolecular quenching rate constant at 310 K after 10 mins by fluorescence assay; assay type: ADME; conditions: cattle; in short: as §2
[13] = target: T1, Albumin; assay: Binding affinity to human serum albumin at 290 K after 10 mins by fluorescence assay; assay type: ADME; conditions: isolated protein; in short: as §1
[14] = target: T1, Albumin; assay: Binding affinity to human serum albumin at 300 K after 10 mins by fluorescence assay; assay type: ADME; conditions: isolated protein; in short: as §1
[15] = target: T1, Albumin; assay: Binding affinity to human serum albumin at 310 K after 10 mins by fluorescence assay; assay type: ADME; conditions: isolated protein; in short: as §1
[16] = target: T2, Beta-lactoglobulin; assay: Binding affinity to bovine beta-lactoglobulin at 290 K after 10 mins by fluorescence assay; assay type: ADME; conditions: cattle; in short: as §2
[17] = target: T2, Beta-lactoglobulin; assay: Binding affinity to bovine beta-lactoglobulin at 300 K after 10 mins by fluorescence assay; assay type: ADME; conditions: cattle; in short: as §2
[18] = target: T2, Beta-lactoglobulin; assay: Binding affinity to bovine beta-lactoglobulin at 310 K after 10 mins by fluorescence assay; assay type: ADME; conditions: cattle; in short: as §2
[19] = target: T1, Albumin; assay: Binding affinity to human serum albumin assessed as quenching of protein-compound complex at protein/compound molar ratio of 5 at 290 K after 10 mins by fluorescence assay; assay type: ADME; conditions: isolated protein; in short: as §1
[20] = target: T2, Beta-lactoglobulin; assay: Binding affinity to bovine beta-lactoglobulin assessed as association constant at pH 7.4 after 30 mins by fluorescence assay; assay type: ADME; conditions: cattle, pH 7.4, 0.5 h
In short: (§3)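 β-Lg solutions at pH 3.0, 5.5 and 7.4, incubated 30 min at 25 °C before prodigiosin was added. Intrinsic fluorescence excited at 295 nm, emission monitored at 310–600 nm.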

[21] = target: T2, Beta-lactoglobulin; assay: Binding affinity to bovine beta-lactoglobulin assessed as association constant at pH 5.5 after 30 mins by fluorescence assay; assay type: ADME; conditions: cattle, pH 5.5, 0.5 h; in short: as §3
[22] = target: T2, Beta-lactoglobulin; assay: Binding affinity to bovine beta-lactoglobulin assessed as association constant at pH 3 after 30 mins by fluorescence assay; assay type: ADME; conditions: cattle, pH 3, 0.5 h; in short: as §3
[23] = target: T1, Albumin; assay: Displacement of warfarin from human serum albumin at 0.4 to 3.2 uM after 30 mins by fluorescence assay; conditions: 0.5 h
In short: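 HSA and warfarin at equal (1:1) concentrations, preincubated 30 min. Prodigiosin added at 0.4–3 µM. Fluorescence excited at 295 nm and recorded at 310–600 nm, with and without prodigiosin.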

[24] = target: T1, Albumin; assay: Binding affinity to human serum albumin assessed as quenching of protein-compound complex at protein/compound molar ratio of 7 at 300 to 310 K after 10 mins by fluorescence assay; assay type: ADME; conditions: isolated protein; in short: as §1
[25] = target: Beta-lactoglobulin (Bos taurus) (UniProt P02754); assay: Binding affinity to bovine beta-lactoglobulin assessed as quenching of protein-compound complex at protein/compound molar ratio of 4 at 310 K after 10 mins by fluorescence assay; conditions: isolated protein
[26] = target: Beta-lactoglobulin (Bos taurus) (UniProt P02754); assay: Binding affinity to bovine beta-lactoglobulin assessed as quenching of protein-compound complex at protein/compound molar ratio of 7 at 290 K after 10 mins by fluorescence assay; conditions: isolated protein
[27] = target: Beta-lactoglobulin (Bos taurus) (UniProt P02754); assay: Binding affinity to bovine beta-lactoglobulin assessed as quenching of protein-compound complex at protein/compound molar ratio of 7 at 300 K after 10 mins by fluorescence assay; conditions: isolated protein

T1 sequence (P02768 whole entry): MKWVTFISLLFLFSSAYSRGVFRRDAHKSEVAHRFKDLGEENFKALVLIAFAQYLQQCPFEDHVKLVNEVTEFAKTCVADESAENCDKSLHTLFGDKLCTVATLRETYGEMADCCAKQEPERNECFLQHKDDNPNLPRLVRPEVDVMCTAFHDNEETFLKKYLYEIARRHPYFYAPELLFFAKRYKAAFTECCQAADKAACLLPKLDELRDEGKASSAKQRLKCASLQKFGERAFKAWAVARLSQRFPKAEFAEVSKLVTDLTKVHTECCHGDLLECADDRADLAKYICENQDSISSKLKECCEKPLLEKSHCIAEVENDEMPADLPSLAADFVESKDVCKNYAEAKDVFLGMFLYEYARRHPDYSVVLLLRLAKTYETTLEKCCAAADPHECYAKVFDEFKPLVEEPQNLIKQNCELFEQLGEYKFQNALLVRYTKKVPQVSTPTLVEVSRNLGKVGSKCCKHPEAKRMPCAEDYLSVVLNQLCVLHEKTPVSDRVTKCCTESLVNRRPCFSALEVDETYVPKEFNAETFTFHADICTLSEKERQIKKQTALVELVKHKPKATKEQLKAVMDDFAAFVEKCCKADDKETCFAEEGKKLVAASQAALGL

CCCCCC1=C/C(=C\c2[nH]c(-c3ccc[nH]3)cc2OC)N=C1C
KSV [1]: 8.14 ×10⁴ /M
KSV [2]: 6.891 ×10⁴ /M
KSV [3]: 4.043 ×10⁴ /M
KSV [4]: 5.02 ×10⁴ /M
KSV [5]: 7.28 ×10⁴ /M
KSV [6]: 10.6 ×10⁴ /M
Kq [7]: 8.14 ×10¹² /M/s
Kq [8]: 6.891 ×10¹² /M/s
Kq [9]: 4.043 ×10¹² /M/s
Kq [10]: 3.92 ×10¹² /M/s
Kq [11]: 5.69 ×10¹² /M/s
Kq [12]: 8.28 ×10¹² /M/s
Activity [13]: Dose-dependent effect
Kb [13]: 48400 M⁻¹
Activity [14]: Dose-dependent effect
Kb [14]: 44100 M⁻¹
Activity [15]: Dose-dependent effect
Kb [15]: 34000 M⁻¹
Kb [16]: 12500 M⁻¹
Kb [17]: 19900 M⁻¹
Kb [18]: 53700 M⁻¹
Activity [19]: 80%
Ka [20]: 1.99 ×10⁴ /M
Ka [21]: 1548 M⁻¹
Ka [22]: 184 M⁻¹
Activity [23]: Active
Activity [24]: 85%
Activity [25]: 90%
Activity [26]: 78%
Activity [27]: 82%
